The source made the active and inactive calls. No cut-off for these calls is given here.
Key:
[1] = target: T1, NAD-dependent protein deacylase sirtuin-6 (Homo sapiens, UniProt Q8N6T7); assay: Activation of N-terminal his-tagged human SIRT6 expressed in Escherichia coli M15 [pREP4] assessed as increase in peptide demyristoylation incubated for 120 mins using Ac-EALPKK(Myr)-AMC substrate by FDL assay relative to control
In short: (§1)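 Demyristoylation: 1 µM recombinant SIRT6 preincubated with compound for 20 min at 37 °C in 50 mM Tris-HCl pH 8.0, BSA 1 mg/mL, 1 mM DTT, with 10 µM Ac-EALPKK(Myr)-AMC. Fluorescence read. Mean ± s.d., triplicate wells, three independent experiments.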

[2] = target: T1, NAD-dependent protein deacylase sirtuin-6; assay: Activation of N-terminal his-tagged human SIRT6 expressed in Escherichia coli M15 [pREP4] assessed as increase in peptide demyristoylation at 100 uM incubated for 120 mins using Ac-EALPKK(Myr)-AMC substrate by FDL assay relative to control
In short: as §1, with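 “Ac-EALPKK(Myr)-AMC. Started with 1 mM NAD and run 120 min at 37 °C. Developed 120 min at 37 °C with 5 mg/mL trypsin/8 mM nicotinamide.” for “Ac-EALPKK(Myr)-AMC.”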

[3] = system: MIA PaCa-2; assay: Antiproliferative activity against human MIAPaCa2 cells assessed as reduction in cell viability incubated for 72 hrs by MTT assay; assay type: functional, cell-based; details: MIA PaCa-2, 72 h
In short: (§2)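 PDAC cells grown in DMEM or RPMI1640 with 10% FBS and penicillin/streptomycin at 37 °C, 5% CO2. Plated in triplicate, then treated with a concentration series for 72 h. Viability read by MTT. IC50 calculated from dose-response curves.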

[4] = system: PANC-1; assay: Antitumor activity against human PANC1 cells xenografted in BALB/c nude mouse assessed as inhibition of tumor growth at 150 mg/kg/day, po for 30 days relative to control; assay type: functional; details: PANC-1, po, 720 h, read-out: TGI
In short: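 Female BALB/c nude mice, 6-8 weeks old, injected subcutaneously in the right flank with 5×10^6–1×10^7 PANC-1 cells. At 130-150 mm³, mice randomized into 4 groups (n = 6) and dosed orally once daily for 30 days against vehicle. Tumor volume followed over time. Inhibition rate assessed against control.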

[5] = system: ASPC1; assay: Antiproliferative activity against human AsPC1 cells assessed as reduction in cell viability incubated for 72 hrs by MTT assay; assay type: functional, cell-based; details: ASPC1, 72 h; in short: as §2
[6] = system: PANC-1; assay: Antiproliferative activity against human PANC1 cells assessed as reduction in cell viability incubated for 72 hrs by MTT assay; assay type: functional, cell-based; details: PANC-1, 72 h; in short: as §2
[7] = system: BXPC-3; assay: Antiproliferative activity against human BxPC3 cells assessed as reduction in cell viability incubated for 72 hrs by MTT assay; assay type: functional, cell-based; details: BXPC-3, 72 h; in short: as §2
[8] = target: T1, NAD-dependent protein deacylase sirtuin-6; assay: Activation of N-terminal his-tagged human SIRT6 expressed in Escherichia coli M15 [pREP4] assessed as increase in peptide demyristoylation at 20 uM incubated for 120 mins using Ac-EALPKK(Myr)-AMC substrate by FDL assay relative to control
In short: as §1, with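 “Ac-EALPKK(Myr)-AMC. Started with 1 mM NAD and run 120 min at 37 °C. Developed 120 min at 37 °C with 5 mg/mL trypsin/8 mM nicotinamide.” for “Ac-EALPKK(Myr)-AMC.”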

T1 sequence (Q8N6T7 whole entry): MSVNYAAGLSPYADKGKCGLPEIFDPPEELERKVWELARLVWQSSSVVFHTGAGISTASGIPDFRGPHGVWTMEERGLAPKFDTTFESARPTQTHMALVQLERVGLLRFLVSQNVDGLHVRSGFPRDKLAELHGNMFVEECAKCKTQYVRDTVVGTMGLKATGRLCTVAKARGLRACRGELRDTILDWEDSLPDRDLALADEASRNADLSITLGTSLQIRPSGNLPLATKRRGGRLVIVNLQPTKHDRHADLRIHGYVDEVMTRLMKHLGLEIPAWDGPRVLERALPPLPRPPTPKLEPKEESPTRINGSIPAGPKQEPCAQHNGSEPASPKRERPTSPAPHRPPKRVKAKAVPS

SMILES | EC1.5 [1] [µM] | Activity [2] | Activity [8] [%] | also measured
Cc1cc(Nc2cc(CN3CCOCC3)c3nc(C)c(Cc4ccc(Cl)cc4F)n3n2)n[nH]1 | 118 | Active | – | –
COC(=O)c1c2c(c3ccccc3c1O)OC(C)(C)C=C2 | 228 | Active | – | –
COC(=O)c1cc(NS(=O)(=O)c2cc(Cl)cc(Cl)c2)ccc1S(=O)(=O)Nc1cc(Br)c(F)cc1C | – | – | – | IC50 [3]: 55.6 µM; inhibition in vivo at 150 mg/kg/day [4]: 78%; IC50 [5]: 50.5 µM; IC50 [6]: 35.2 µM; IC50 [7]: 58 µM
O=C(Nc1cc(C(F)(F)F)cc(C(F)(F)F)c1)c1cc(-c2cc3ccccc3o2)nc2ccccc12 | 3.11 | – | 430 | –
COc1ccccc1C(=O)Nc1cc2c(cc1N1CCCCC1)n(C)c(=O)n2C | 110 | Active | – | –
O=C(Nc1cccc(F)c1)c1cc(-c2cc3ccccc3o2)nc2ccccc12 | 4.86 | – | 216 | –
COc1ccc(-c2cc(C(=O)Nc3ccc(Cl)c(Cl)c3)c3ccccc3n2)cc1OC | 27.1 | Active | 148 | –
COc1ccc(-c2cc(C(=O)NCc3ccc(C)cc3)c3ccccc3n2)cc1OC | 7.78 | – | 225 | –
O=C(Nc1ccc(C(F)(F)F)cc1)c1cc(-c2cc3ccccc3o2)nc2ccccc12 | 5.17 | – | 335 | –
O=C(Nc1cccc(Cl)c1Cl)c1cc(-c2cc3ccccc3o2)nc2ccccc12 | 20.7 | – | 163 | –

Reference: ChEMBL document CHEMBL4622973, “Discovery of Potent Small-Molecule SIRT6 Activators: Structure-Activity Relationship and Anti-Pancreatic Ductal Adenocarcinoma Activity” (J Med Chem, 2020)
